Yeast growth inh: reduces growth of yeast BB579 in restrictive medium. S. cerevisiae BB579 growth, OD615, 48 h. inhibition, % at 10 µM. 140,000 compounds, 0.51% hits. AID 804;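 active means inhibition above a set limit, 3 SD over the mean compound inhibition, cut at about 44% in these data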
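Detection: OD615 turbidity measurement; Material: Saccharomyces cerevisiae DeaD strain BB579, replicative lifespan model yeast; Timing: 48 h exposure, 30 °C; Doses: single 10 µM dose; Medium: CSMM-D restrictive synthetic medium containing dextrose (glucose); Controls: amphotericin B at 10 µg/mL as positive control.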
Yeast lifespan up: yeast lifespan extension. S. cerevisiae growth with nicotinamide, OD615; deaD strain in restrictive glucose medium. inhibition of the nicotinamide effect, % at 10 µM. 130,000 compounds, 0.68% hits. AID 775;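 active means inhibition above a set limit, placed 3 SD over the median of all compounds, cut at about 26% in these data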;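 further: 0% = nicotinamide-treated wells and 100% = cells grown without nicotinamide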
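Test system – modified budding yeast, DeaD strain · Compound – single dose 10 µM compound, 0.25% DMSO · Times – culture preincubation 4 h, compound exposure 48 h, both 30 °C · Detection – optical density (absorbance) at 615 nm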
RAM network inh: blocks the yeast RAM network. S. cerevisiae dse1pr::URA3 reporter, 5-FOA growth OD615, 2 d; analog-sensitive cbk1-as2 kinase mutant strain. inhibition, % at 50 µM. 190,000 compounds, 1.8% hits. AID 868;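 active means inhibition above a set limit, 3 SD over mean compound inhibition, cut at about 8.4% in these data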;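 further: 0% = DMSO-only wells with no growth and 100% = 10 µM 1-NA-PP1 full growth; inhibition rescues growth on 5-FOA so higher OD means more RAM inhibition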
SDO1 yeast rescue: restores growth of sdo1-depleted yeast; AID 817; 140,000 compounds, 0.21% hits; z-score at 10 µM; S. cerevisiae sdo1-depleted JHY4D growth rescue, OD600 30 h; hits give high values; pdr5 snq2 efflux-pump mutant strain;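 active means z-score above 3 at both the 24 hr and the 30 hr optical density reads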;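 further: z-score against mean and SD of all compound wells on the same plate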
* marks the source's active call; other numbers are inactive results. Rows were chosen to be rich in hits. Some 2.7% of all compounds tested hit in one or more screens of this group.

What do the screens show for `COc1ccc(-c2nnc3c4ccccc4c(C)nn23)cc1`?
Yeast growth inh: 49*; Yeast lifespan up: -5; RAM network inh: 1; SDO1 yeast rescue: -1.6

How did Cc1ccc(S(=O)(=O)N(C)CCCC(=O)Nc2cccc3ccccc23)cc1 do in these assays?
Yeast growth inh: -4; Yeast lifespan up: -3; RAM network inh: 6; SDO1 yeast rescue: -0.85

What do the screens show for `O=[N+]([O-])c1ccc(O)c2ncccc12`?
Yeast growth inh: 99*; Yeast lifespan up: -9; RAM network inh: -1; SDO1 yeast rescue: -2.5

Results for COc1cc(-c2nc3ccc4ccccc4c3c3c2CCC3)cc(OC)c1O ?
Yeast growth inh: -16; Yeast lifespan up: -13; RAM network inh: -1; SDO1 yeast rescue: -2.1

Results for Cc1ccc(NC(=O)CCSCCC(=O)Nc2ccc(C)c(C)c2)cc1C ?
Yeast growth inh: -16; Yeast lifespan up: -23; RAM network inh: 9.8*; SDO1 yeast rescue: -0.62

Results for CS(=O)(=O)N(CC(=O)NCc1ccco1)c1ccc(OCc2ccccc2)cc1 ?
RAM network inh: 1

Results for CC1=CC2=NC(=O)/C(=C\c3cccn3CCOc3ccccc3)C(=N)N2O1 ?
Yeast growth inh: -10; Yeast lifespan up: -1; RAM network inh: 6; SDO1 yeast rescue: -0.65

Results for Cn1c(=O)c2c(nc(Br)n2Cc2ccc3ccccc3c2)n(C)c1=O ?
Yeast growth inh: -7; Yeast lifespan up: 38*; RAM network inh: 4; SDO1 yeast rescue: -1.4

How did CC(C)(C)CC(C)(C)NCC(=O)Nc1c2c(nc3ccccc13)CCC2 do in these assays?
RAM network inh: 0

Results for O=C(CSc1ncccn1)N/N=C/c1ccccc1[N+](=O)[O-] ?
RAM network inh: 2

Results for NC(=O)NCc1ccc(Cl)cc1 ?
Yeast growth inh: 1; Yeast lifespan up: 59*; RAM network inh: 0; SDO1 yeast rescue: 0.39

Results for O=C(NCCCO)/C(=C/c1ccc(-c2cccc([N+](=O)[O-])c2)o1)NC(=O)c1ccccc1 ?
RAM network inh: 8.5*

How did Cc1nonc1NC(=O)CSc1nc(C2CCCCC2)nc2ccccc12 do in these assays?
Yeast growth inh: -33; Yeast lifespan up: 61*; RAM network inh: 6; SDO1 yeast rescue: -1.7

What do the screens show for `Nc1nc(-c2ccccc2)c(-c2ccccc2)s1`?
Yeast growth inh: -24; Yeast lifespan up: -16; RAM network inh: 2; SDO1 yeast rescue: -0.81

What do the screens show for `Cc1ccc(O)c(CCc2ccc(O)cc2)n1`?
RAM network inh: 3

What do the screens show for `CN(C)S(=O)(=O)c1cc(NC(=O)COC(=O)Cc2ccc(Cl)cc2Cl)ccc1Cl`?
Yeast growth inh: -11; Yeast lifespan up: -1; RAM network inh: 2; SDO1 yeast rescue: -0.58

Results for Cc1ccc(CSc2nnc3ccc(-c4ccncc4)nn23)cc1 ?
RAM network inh: 3

How did C=CCn1c(SCC(=O)Nc2sc(C)c(C)c2C(=O)OCC)nnc1-c1sc(N)nc1C do in these assays?
Yeast growth inh: -28; Yeast lifespan up: -6; RAM network inh: 11*; SDO1 yeast rescue: -0.04

What do the screens show for `CCOC(=O)C1C(C(=O)NN)C1C(=O)Nc1ccccc1` (stereo not drawn)?
RAM network inh: 1

What do the screens show for `COc1ccc(-c2cc(C(F)(F)F)nc(SCC(=O)Nc3cc(C)on3)n2)cc1OC`?
Yeast growth inh: -52; Yeast lifespan up: -19; RAM network inh: 8.7*; SDO1 yeast rescue: -0.16

What do the screens show for `COc1ccc(-n2c(C)cc(/C=C3\C(=O)NN(c4ccccc4)C3=O)c2C)cc1`?
Yeast growth inh: -41; Yeast lifespan up: 6; RAM network inh: 5; SDO1 yeast rescue: 0

Results for C=CCOc1ccc2c(c1)c(S(=O)(=O)c1ccc(C)cc1)cn2COC ?
Yeast growth inh: -40; Yeast lifespan up: -6; RAM network inh: 9.9*; SDO1 yeast rescue: -0.17

What do the screens show for `CCN(CC)C(=O)c1c(C)[nH]c(=S)c(C#N)c1-c1ccco1`?
RAM network inh: 0

How did Cc1c(C(=O)NCc2ccccn2)sc2nc(-c3ccc(F)cc3)cn12 do in these assays?
Yeast growth inh: -30; Yeast lifespan up: -7; RAM network inh: 6; SDO1 yeast rescue: 0.29

What do the screens show for `Cc1ccc(NC(=O)c2ccccc2NS(=O)(=O)c2ccc(F)cc2)cc1S(=O)(=O)N1CCCCC1`?
Yeast growth inh: -37; Yeast lifespan up: 7; RAM network inh: 8.9*; SDO1 yeast rescue: -0.53

What do the screens show for `CN1CCN(C(=S)Nc2cc([N+](=O)[O-])ccc2Cl)CC1`?
Yeast growth inh: -21; Yeast lifespan up: 45*; RAM network inh: -1; SDO1 yeast rescue: 0.64

How did Oc1c(CN2CCc3ccccc3C2)cc(Cl)c2cccnc12 do in these assays?
Yeast growth inh: 99*; Yeast lifespan up: -15; RAM network inh: -2; SDO1 yeast rescue: -2.1

What do the screens show for `CC(=O)O/N=C1\C(=O)N(Cc2ccc(C)cc2)c2ccccc21`?
RAM network inh: -2

What do the screens show for `CCOc1ccc(Oc2ccc(Cl)cc2N)cc1`?
RAM network inh: 0

Results for COc1ccc2cc(-c3cc(C(=O)O)c4ccccc4n3)ccc2c1 ?
Yeast growth inh: 37; Yeast lifespan up: -13; RAM network inh: -1; SDO1 yeast rescue: 0.78

Results for CCOc1cc(C)c(C(C)C)cc1S(=O)(=O)n1cnc(C)c1 ?
RAM network inh: 1

What do the screens show for `Cc1ccnc(NC(=O)c2ccc(S(=O)(=O)c3ccccc3)cc2)c1`?
RAM network inh: 4

What do the screens show for `CCn1c(=O)c2cc(C(=O)NCc3cccs3)sc2c2ccccc21`?
RAM network inh: 9.9*

How did CCCN(CCC)C(=O)C1CC(=O)OC12CCCCC2 (stereo not drawn) do in these assays?
RAM network inh: 1

What do the screens show for `CCOC(=O)c1sc(/N=C/c2c(O)ccc3ccccc23)cc1C`?
Yeast growth inh: -30; Yeast lifespan up: 12; RAM network inh: 9.0*; SDO1 yeast rescue: -0.26

How did COc1ccccc1CN(Cc1nc2ccccc2c(=O)[nH]1)C(=O)Nc1cccc(C)c1 do in these assays?
Yeast growth inh: 6; Yeast lifespan up: 66*; RAM network inh: 4; SDO1 yeast rescue: -1.2

Results for COc1ccc(-n2c(C)cc(/C=C/c3nc(O)c([N+](=O)[O-])c(=O)[nH]3)c2C)cc1 ?
RAM network inh: 6

What do the screens show for `Cc1ccc(C)c(N2CCN(C(=O)CN3C(=O)c4ccccc4C3=O)CC2)c1`?
Yeast growth inh: -14; Yeast lifespan up: -20; RAM network inh: 2; SDO1 yeast rescue: -0.82

Results for CCOCC(=O)Nc1c(C(=O)Nc2ccc(OC)cc2OC)oc2ccccc12 ?
Yeast growth inh: -45; Yeast lifespan up: -7; RAM network inh: 11*; SDO1 yeast rescue: 0

How did COc1ccc(C(=O)/C=C/C(=O)N(CC(=O)NC2CCCCC2)Cc2ccc(F)cc2)c(O)c1 do in these assays?
RAM network inh: 1

Results for Cc1cccc(Cc2cnc(NC(=O)c3ccc(C)o3)s2)c1 ?
Yeast growth inh: -20; Yeast lifespan up: -21; RAM network inh: 8.8*; SDO1 yeast rescue: -1.9

Assay outcomes: PubChem BioAssay, several laboratories
